Measured values from publication PMC6054836 (Molecular Vision, 2018).
Where two headings read alike, the source gives them in different places.

Columns and labels:
PKCα = PKCα (Homo sapiens, UniProt P17252); test: In vitro PKC inhibition assay; type: biochemical; conditions: read-out: IC50 PKCα; purified human recombinant PKCα, 15 min, room temperature
Summary of the method: (§1)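 Purified human recombinant PKC isoforms incubated at room temperature with ATP and isoform-specific substrates (25 to 400 nM) plus increasing concentrations of test compound (C8–C18 alkyl benzyl quaternary ammonium class). TR-FRET detection (LANCE or HTRF). Percent inhibition of control activity; IC50 and Hill coefficient from nonlinear Hill-equation fits of mean replicate values.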

PKCβ1 = PKCβ1 (Homo sapiens, UniProt P05771); test: In vitro PKC inhibition assay; type: biochemical; conditions: read-out: IC50 PKCβ1; purified human recombinant PKCβ1, 30 min, room temperature
Sequence of PKCβ1 (P05771 whole entry): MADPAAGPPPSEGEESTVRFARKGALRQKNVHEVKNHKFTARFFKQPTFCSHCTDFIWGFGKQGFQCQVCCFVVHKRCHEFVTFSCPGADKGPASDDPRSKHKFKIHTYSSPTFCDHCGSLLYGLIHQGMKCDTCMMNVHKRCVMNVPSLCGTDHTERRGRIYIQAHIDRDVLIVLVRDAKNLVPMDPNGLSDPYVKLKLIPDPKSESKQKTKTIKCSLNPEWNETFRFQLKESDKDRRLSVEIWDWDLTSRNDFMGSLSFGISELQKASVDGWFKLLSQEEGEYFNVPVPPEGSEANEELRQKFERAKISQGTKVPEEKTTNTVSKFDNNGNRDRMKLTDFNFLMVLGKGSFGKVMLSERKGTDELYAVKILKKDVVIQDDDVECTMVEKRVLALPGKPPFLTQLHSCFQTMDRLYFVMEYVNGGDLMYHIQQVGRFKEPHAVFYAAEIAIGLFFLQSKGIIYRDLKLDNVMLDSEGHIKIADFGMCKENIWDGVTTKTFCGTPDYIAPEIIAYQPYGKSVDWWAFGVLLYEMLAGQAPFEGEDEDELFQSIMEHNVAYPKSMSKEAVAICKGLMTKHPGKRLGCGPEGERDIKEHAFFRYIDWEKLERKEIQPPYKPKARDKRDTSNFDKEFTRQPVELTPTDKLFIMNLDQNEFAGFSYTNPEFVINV
Summary of the method: as §1

PKCβ2 = PKCβ2 (Homo sapiens, UniProt P05771); test: In vitro PKC inhibition assay; type: biochemical; conditions: read-out: IC50 PKCβ2; purified human recombinant PKCβ2, 15 min, room temperature
Sequence of PKCβ2 (P05771 1-673 isoform P05771-2): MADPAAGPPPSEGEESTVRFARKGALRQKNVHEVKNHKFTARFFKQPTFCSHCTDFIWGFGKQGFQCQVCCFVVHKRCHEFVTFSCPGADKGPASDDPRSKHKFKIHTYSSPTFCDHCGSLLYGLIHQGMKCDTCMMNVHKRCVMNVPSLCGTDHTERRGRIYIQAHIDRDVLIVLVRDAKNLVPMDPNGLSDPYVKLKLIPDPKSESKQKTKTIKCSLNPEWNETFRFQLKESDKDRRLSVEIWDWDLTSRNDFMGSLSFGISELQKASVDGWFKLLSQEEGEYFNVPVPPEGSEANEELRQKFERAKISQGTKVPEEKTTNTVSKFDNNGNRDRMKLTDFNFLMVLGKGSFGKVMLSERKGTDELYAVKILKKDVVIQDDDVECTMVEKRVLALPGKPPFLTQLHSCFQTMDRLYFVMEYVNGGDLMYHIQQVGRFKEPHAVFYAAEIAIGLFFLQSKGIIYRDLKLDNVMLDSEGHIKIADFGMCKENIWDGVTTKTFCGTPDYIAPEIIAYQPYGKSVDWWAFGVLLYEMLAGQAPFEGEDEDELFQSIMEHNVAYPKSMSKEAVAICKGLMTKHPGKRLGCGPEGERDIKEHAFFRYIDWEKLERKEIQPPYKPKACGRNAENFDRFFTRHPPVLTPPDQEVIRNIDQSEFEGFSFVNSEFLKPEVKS
Summary of the method: as §1

PKCδ = PKCδ (Homo sapiens, UniProt Q05655); test: In vitro PKC inhibition assay; type: biochemical; conditions: read-out: IC50 PKCδ; purified human recombinant PKCδ, 30 min, room temperature
Sequence of PKCδ (Q05655 whole entry): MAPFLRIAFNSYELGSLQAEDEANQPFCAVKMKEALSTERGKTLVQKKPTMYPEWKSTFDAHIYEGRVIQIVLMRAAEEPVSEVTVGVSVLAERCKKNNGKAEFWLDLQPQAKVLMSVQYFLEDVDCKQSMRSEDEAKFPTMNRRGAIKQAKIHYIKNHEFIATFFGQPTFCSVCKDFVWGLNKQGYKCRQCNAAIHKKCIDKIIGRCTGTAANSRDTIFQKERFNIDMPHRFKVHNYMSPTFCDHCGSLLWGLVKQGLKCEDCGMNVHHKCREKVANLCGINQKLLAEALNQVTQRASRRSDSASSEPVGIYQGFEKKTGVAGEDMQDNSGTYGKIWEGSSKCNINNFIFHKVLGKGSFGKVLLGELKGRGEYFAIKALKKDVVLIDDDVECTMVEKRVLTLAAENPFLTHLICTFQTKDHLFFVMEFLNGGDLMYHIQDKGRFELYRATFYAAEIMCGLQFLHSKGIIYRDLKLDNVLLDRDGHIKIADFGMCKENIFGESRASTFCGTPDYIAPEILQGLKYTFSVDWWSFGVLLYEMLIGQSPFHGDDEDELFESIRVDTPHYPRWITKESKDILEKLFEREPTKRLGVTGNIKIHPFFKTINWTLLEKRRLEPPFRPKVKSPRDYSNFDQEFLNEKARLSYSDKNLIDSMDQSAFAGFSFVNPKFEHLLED
Summary of the method: as §1

PBMCs (LPS) = test: Marker secretion inhibition in LPS-stimulated PBMCs; type: cell-based; conditions: Homo sapiens, PBMC
Summary of the method: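 PBMCs were Ficoll-isolated from one donor's blood and cultured in RPMI 1640 with 10% heat-inactivated FBS, 2 mM glutamine and pen/strep at 37 °C, 5% CO2. Test compound was given in a 30-min preincubation, then in fresh medium with LPS for 24 h. IL-6, IL-8 and IL-12 in supernatant were measured by flow-cytometric bead array. Results are % inhibition versus stimulated cells, mean ± SEM of triplicates.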

Row | IC50 (PKCα) | IC50 (PKCβ1) | IC50 (PKCβ2) | IC50 (PKCδ) | Compound | inhibition at 0.1 µM (PBMCs (LPS); read-out: % of marker secretion inhibition, IL6) | inhibition at 0.1 µM (PBMCs (LPS); read-out: % of marker secretion inhibition, IL8) | inhibition at 0.1 µM (PBMCs (LPS); read-out: % of marker secretion inhibition, IL12) | inhibition at 0.1 µM (PBMCs (LPS); read-out: % of marker secretion inhibition, TNFα)
1 | 5.4 µM | 10.1 µM | 14.1 µM | > 109 µM | CCCCCCCCCCCCCC[N+](C)(C)Cc1ccccc1 [C14] |  |  |  | 
2 | 11.7 µM | 74.6 µM | 39.3 µM |  | CCCCCCCCCCCCCCCCCC[N+](C)(C)Cc1ccccc1 [C18] |  |  |  | 
3 | 22.6 µM | 58.8 µM | 58.8 µM | > 118 µM | CCCCCCCCCCCC[N+](C)(C)Cc1ccccc1 [C12] |  |  |  | 
4 |  | > 101 µM | > 101 µM |  | CCCCCCCCCCCCCCCC[N+](C)(C)Cc1ccccc1 [C16 (CKC), cetalkonium chloride] |  |  |  | 

More lines, now with the values behind:

Row | Compound | IC50 (PKCα) | IC50 (PKCβ1) | IC50 (PKCβ2) | IC50 (PKCδ) | inhibition at 0.1 µM (PBMCs (LPS); read-out: % of marker secretion inhibition, IL6) | inhibition at 0.1 µM (PBMCs (LPS); read-out: % of marker secretion inhibition, IL8) | inhibition at 0.1 µM (PBMCs (LPS); read-out: % of marker secretion inhibition, IL12) | inhibition at 0.1 µM (PBMCs (LPS); read-out: % of marker secretion inhibition, TNFα)
5 | CCCCCCCC[N+](C)(C)Cc1ccccc1 [C8] | > 141 µM | > 101 µM | > 101 µM |  |  |  |  | 
6 | C[C@@H]1C[C@H]2[C@@H]3CCC4=CC(=O)C=C[C@]4(C)[C@@]3(F)[C@@H](O)C[C@]2(C)[C@@]1(O)C(=O)CO [DXM, dexamethasone] |  |  |  |  | 72 ± 1% | 68 ± 2% | 97 ± 1% | 85 ± 1%
7 | CCCCCCCCCC[N+](C)(C)Cc1ccccc1 [C10] | > 128 µM | > 101 µM | > 101 µM | > 128 µM |  |  |  | 
